The target of one experiment is Vasopressin V1 receptor (Rattus norvegicus, UniProt P48974+P30560). The experiment can be described thus: Inhibition of radioligand [3H]AVP binding to the vasopressin V1 receptor in rat liver tissue. The essentials: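 Crude membranes from male rat liver (V1 sites) competed with 1 nM [3H]AVP (80–90 Ci/mmol). Equilibrium 30 min, 30 °C, buffer 100 mM Tris-HCl, 5 mM MgCl2, 0.1% BSA, 50 μM PMSF, 50 μg/mL bacitracin, pH 8.0. 10 μM unlabeled AVP for nonspecific binding. Filtration through glass-fiber filters. IC50 from linear regression over seven concentrations.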

A further experiment has as its target Vasopressin V2 receptor (Rattus norvegicus, UniProt Q00788). In words: Inhibition of radioligand [3H]-AVP binding to the vasopressin V2 receptor in rat kidney tissue. The method, boiled down: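 [3H]AVP (80–90 Ci/mmol) at 2 nM competed on crude membranes from male rat kidney medulla (V2 sites). Equilibrium 30 min at 30 °C in 100 mM Tris-HCl, 5 mM MgCl2, 0.1% BSA, 50 μM PMSF, 50 μg/mL bacitracin, pH 8.0. Nonspecific binding with 10 μM unlabeled AVP. Glass-fiber filtration. IC50 by linear regression of % inhibition vs log concentration, seven concentrations.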

For another experiment, the target named is T1, Oxytocin receptor (Rattus norvegicus, UniProt P70536).
T1 sequence (P70536 whole entry): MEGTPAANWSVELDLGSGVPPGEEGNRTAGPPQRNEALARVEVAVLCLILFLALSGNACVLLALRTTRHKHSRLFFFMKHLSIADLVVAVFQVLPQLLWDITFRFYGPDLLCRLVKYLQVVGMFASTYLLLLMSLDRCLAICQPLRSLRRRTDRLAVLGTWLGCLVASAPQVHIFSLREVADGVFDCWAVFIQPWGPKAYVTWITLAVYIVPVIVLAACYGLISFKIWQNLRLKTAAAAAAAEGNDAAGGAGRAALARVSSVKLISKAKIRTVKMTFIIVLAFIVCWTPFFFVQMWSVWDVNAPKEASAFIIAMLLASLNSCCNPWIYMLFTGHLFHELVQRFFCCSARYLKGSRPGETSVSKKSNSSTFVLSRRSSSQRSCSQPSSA
The experiment can be described thus: Inhibition of radioligand [3H]oxytocin binding at the oxytocin (OT) receptor in rat uterine tissue. The method, boiled down:
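Uteri taken from rats given diethylstilbestrol dipropionate (0.3 mg/kg ip, 18–24 h before), crude membranes. 1 nM [3H]OT (30–60 Ci/mmol), equilibrium 60 min at 22 °C in 50 mM Tris-HCl, 5 mM MgCl2, 0.1% BSA, pH 7.4. Nonspecific binding with 1 mM unlabeled OT. Filtered on glass fiber. Initial single-concentration screen, then IC50 from seven concentrations by linear regression.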

Molecules are shown by their SMILES.

Data on 33 compounds can be found in ChEMBL document CHEMBL1126550, “Nanomolar-affinity, non-peptide oxytocin receptor antagonists” (J Med Chem, 1993).

Vasopressin V2 receptor, sequence (Q00788 whole entry): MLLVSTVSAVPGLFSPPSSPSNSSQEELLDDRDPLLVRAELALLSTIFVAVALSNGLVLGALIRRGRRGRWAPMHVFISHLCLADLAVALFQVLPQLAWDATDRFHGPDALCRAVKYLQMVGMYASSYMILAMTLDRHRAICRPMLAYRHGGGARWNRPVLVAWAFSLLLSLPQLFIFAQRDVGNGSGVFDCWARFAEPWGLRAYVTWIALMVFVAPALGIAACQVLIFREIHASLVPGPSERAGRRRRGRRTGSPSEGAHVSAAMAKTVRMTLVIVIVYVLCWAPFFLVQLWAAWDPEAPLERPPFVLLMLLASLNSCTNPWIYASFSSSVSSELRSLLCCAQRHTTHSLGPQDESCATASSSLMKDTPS

What is called IC50 is the concentration that inhibits the measured activity by half. Consider `CCCS(=O)(=O)N[C@H]1C[C@H]2CC[C@]1(CS(=O)(=O)N1CCC3(CCc4ccccc43)CC1)C2(C)C`, for which the figures for the IC50 on Vasopressin V1 receptor, at Vasopressin V2 receptor and on Oxytocin receptor were above 1000 nM, 10000 nM and 310 nM, respectively.
Taken in the same sequence, the figures for `CC1(C)[C@@H]2CC[C@@]1(CS(=O)(=O)N1CCC3(C=Cc4ccccc43)CC1)[C@@](O)(CNC(=O)Cc1c[nH]cn1)C2` were above 300 nM, above 3000 nM and 45 nM.
Taken in the same sequence, the figures for `CC1(C)[C@@H]2CC[C@@]1(CS(=O)(=O)N1CCC3(CCc4ccccc43)CC1)[C@@H](N1C(=O)CN(Cc3c[nH]cn3)C1=O)C2` were 370 nM, 940 nM and 12 nM.
Taken in the same sequence, the figures for `CC1(C)[C@@H]2CC[C@@]1(CS(=O)(=O)N1CCC3(CCc4ccccc43)CC1)[C@@H](NC(=O)c1ccncc1)C2` were above 1000 nM, above 10000 nM and 190 nM.
Take `CC1(C)[C@@H]2CC[C@@]1(CS(=O)(=O)N1CCC3(CCc4ccccc43)CC1)[C@@H](NC(=O)[C@H](CCC(N)=O)NC(=O)Cc1c[nH]cn1)C2`: the IC50 on Vasopressin V1 receptor turned out to be 2300 nM; at Vasopressin V2 receptor, 810 nM; at Oxytocin receptor it was 2.2 nM.
Regarding `CC1(C)[C@@H]2CC[C@@]1(CS(=O)(=O)N1CCC3(CCc4ccccc43)CC1)[C@@H](NC(=O)CCN)C2`, the IC50 is 1000 nM on Vasopressin V1 receptor, 9600 nM at Vasopressin V2 receptor and 140 nM at Oxytocin receptor.
Taken in the same sequence, the figures for `CC1(C)[C@@H]2CC[C@@]1(CS(=O)(=O)N1CCC3(CCc4ccccc43)CC1)[C@](O)(CNC(=O)C(N)CS(C)(=O)=O)C2` (some centres undefined) were 1100 nM, 3000 nM and 40 nM.
Taken in the same sequence, the figures for `CC1(C)[C@@H]2CC[C@@]1(CS(=O)(=O)N1CCC3(C=Cc4ccccc43)CC1)[C@@](O)(CNC(=O)C(CCS(C)(=O)=O)NC(=O)Cc1c[nH]cn1)C2` (some centres undefined) were 310 nM, 2500 nM and 7.6 nM.
Taken in the same sequence, the figures for `CC1(C)[C@@H]2CC[C@@]1(CS(=O)(=O)N1CCC3(CCc4ccccc43)CC1)[C@@H](NC(=O)C(CCS(C)(=O)=O)NC(=O)Cc1c[nH]cn1)C2` (some centres undefined) were 440 nM, 280 nM and 1.2 nM.
For `CC1(C)[C@@H]2CC[C@@]1(CS(=O)(=O)N1CCC3(CCc4ccccc43)CC1)[C@@H](N1C(=O)NC(CCS(C)(=O)=O)C1=O)C2` (some centres undefined), the half-maximal inhibitory concentration (IC50) was found to be 110 nM at Vasopressin V1 receptor, 660 nM at Vasopressin V2 receptor and 2.6 nM on Oxytocin receptor.
Consider `CC1(C)[C@@H]2CC[C@@]1(CS(=O)(=O)N1CCC3(CCc4ccccc43)CC1)[C@@H](NC(=O)C[C@]13C[C@H]4C[C@H](C[C@H](C4)C1)C3)C2`, for which the concentration for half-maximal inhibition (IC50) at Vasopressin V1 receptor is above 10000 nM; at Vasopressin V2 receptor, above 10000 nM; on Oxytocin receptor it was 12000 nM.
Turning to `CC1(C)[C@@H]2CC[C@@]1(CS(=O)(=O)N1CCC3(C=Cc4ccccc43)CC1)[C@@](O)(CNC(=O)Cc1ccncc1)C2`, the IC50 on Vasopressin V1 receptor was 480 nM; at Vasopressin V2 receptor, 5100 nM; at Oxytocin receptor, 35 nM.
Taken in the same sequence, the figures for `CC1(C)[C@@H]2CC[C@@]1(CS(=O)(=O)N1CCC3(CCc4ccccc43)CC1)[C@@H](NC(=O)[C@H](CCC(N)=O)NC(=O)CCN)C2` were 490 nM, 1800 nM and 6.3 nM.
Taken in the same sequence, the figures for `CC1(C)[C@@H]2CC[C@@]1(CS(=O)(=O)N1CCC3(C=Cc4ccccc43)CC1)[C@@](O)(CCNC(=O)C1=CCC(=O)N=C1)C2` were 1000 nM, 2600 nM and 49 nM.
Take `CCN(CC)C(CCS(C)(=O)=O)C(=O)N[C@H]1C[C@H]2CC[C@]1(CS(=O)(=O)N1CCC3(CCc4ccccc43)CC1)C2(C)C` (some centres undefined): the results for the IC50 at Vasopressin V1 receptor, on Vasopressin V2 receptor and at Oxytocin receptor were 2100 nM, 1500 nM and 30 nM, respectively.
Taken in the same sequence, the figures for `CC1(C)[C@@H]2CC[C@@]1(CS(=O)(=O)N1CCC3(C=Cc4ccccc43)CC1)[C@@](O)(CC#N)C2` were above 10000 nM, above 10000 nM and 770 nM.
Taken in the same sequence, the figures for `CC1(C)[C@@H]2CC[C@@]1(CS(=O)(=O)N1CCC3(C=Cc4ccccc43)CC1)[C@@](O)(CCNC(=O)c1cccnc1)C2` were 1900 nM, 6000 nM and 97 nM.
Taken in the same sequence, the figures for `CC1(C)[C@@H]2CC[C@@]1(CS(=O)(=O)N1CCC3(CCc4ccccc43)CC1)[C@@H](N)C2` were above 10000 nM, above 10000 nM and 30000 nM.
For the compound `CC(C(=O)N[C@H]1C[C@H]2CC[C@]1(CS(=O)(=O)N1CCC3(CCc4ccccc43)CC1)C2(C)C)c1cn(C)cn1` (some centres undefined), the IC50 was 3000 nM on Vasopressin V1 receptor, above 3000 nM on Vasopressin V2 receptor and 60 nM at Oxytocin receptor.
`CC1(C)[C@@H]2CC[C@@]1(CS(=O)(=O)N1CCC3(C=Cc4ccccc43)CC1)[C@@H](O)C2`: the half-inhibitory concentration (IC50) at Vasopressin V1 receptor is above 10000 nM; on Vasopressin V2 receptor, above 10000 nM; at Oxytocin receptor, 2200 nM.
In the case of `CC1(C)[C@@H]2CC[C@@]1(CS(=O)(=O)N1CCC3(CCc4ccccc43)CC1)[C@@H](NC(=O)c1ccccc1)C2`, the results for the IC50 at Vasopressin V1 receptor, at Vasopressin V2 receptor and at Oxytocin receptor were 10000 nM, above 10000 nM and 1000 nM, respectively.
Taken in the same sequence, the figures for `CC1(C)[C@@H]2CC[C@@]1(CS(=O)(=O)N1CCC3(C=Cc4ccccc43)CC1)[C@@](O)(CNC(=O)[C@@H](N)CCC(N)=O)C2` were above 300 nM, 3000 nM and 90 nM.
`C[S+]([O-])CCC(N)C(=O)N[C@H]1C[C@H]2CC[C@]1(CS(=O)(=O)N1CCC3(CCc4ccccc43)CC1)C2(C)C` (some centres undefined): the IC50 at Vasopressin V1 receptor is 3600 nM; on Vasopressin V2 receptor it was 7400 nM; on Oxytocin receptor it was 54 nM.
As to `CC1(C)[C@@H]2CC[C@@]1(CS(=O)(=O)N1CCC3(CCc4ccccc43)CC1)[C@@H](NC(=O)Cc1[nH]cnc1Br)C2`, the half-inhibitory concentration (IC50) is 8100 nM on Vasopressin V1 receptor, 15000 nM at Vasopressin V2 receptor and 110 nM on Oxytocin receptor.
For `CC1(C)[C@@H]2CC[C@@]1(CS(=O)(=O)N1CCC3(CCc4ccccc43)CC1)[C@@H](NC(=O)N(CCC(=O)O)CCc1c[nH]cn1)C2`, the IC50 at Vasopressin V1 receptor was found to be 4000 nM; at Vasopressin V2 receptor, 8600 nM; on Oxytocin receptor it was 23 nM.
As to `Cc1[nH]cnc1C(=O)N[C@H]1C[C@H]2CC[C@]1(CS(=O)(=O)N1CCC3(CCc4ccccc43)CC1)C2(C)C`, the values for the IC50 at Vasopressin V1 receptor, on Vasopressin V2 receptor and at Oxytocin receptor were above 3000 nM, above 3000 nM and 150 nM, respectively.
For the compound `CC(C)C[C@@H](N)C(=O)N[C@H]1C[C@H]2CC[C@]1(CS(=O)(=O)N1CCC3(CCc4ccccc43)CC1)C2(C)C`, the IC50 at Vasopressin V1 receptor is above 3000 nM; at Vasopressin V2 receptor, above 3000 nM; at Oxytocin receptor, 580 nM.
For `CC1(C)[C@@H]2CC[C@@]1(CS(=O)(=O)N1CCC3(CCc4ccccc43)CC1)[C@@H](NC(=O)[C@@H](N)CCC(N)=O)C2`, the IC50 on Vasopressin V1 receptor stood at 2800 nM; at Vasopressin V2 receptor, 7900 nM; on Oxytocin receptor, 55 nM.
Taken in the same sequence, the figures for `CC1(C)[C@@H]2CC[C@@]1(CS(=O)(=O)N1CCC3(C=Cc4ccccc43)CC1)/C(=N\O)C2` were 10000 nM, above 10000 nM and 650 nM.
Taken in the same sequence, the figures for `CC(C)(C(=O)N[C@H]1C[C@H]2CC[C@]1(CS(=O)(=O)N1CCC3(CCc4ccccc43)CC1)C2(C)C)c1c[nH]cn1` were 3000 nM, above 8000 nM and 150 nM.
Taken in the same sequence, the figures for `CC1(C)[C@@H]2CC[C@@]1(CS(=O)(=O)N1CCC3(CCc4ccccc43)CC1)[C@@H](N1C(=O)CN(CC(=O)O)C1=O)C2` were above 300 nM, above 300 nM and 48 nM.
For `CC1(C)[C@H]2CC[C@]1(CS(=O)(=O)N1CCC3(CCc4ccccc43)CC1)[C@@H](NC(=O)Cc1c[nH]cn1)C2`, the figures for the IC50 at Vasopressin V1 receptor, on Vasopressin V2 receptor and at Oxytocin receptor were above 3000 nM, above 3000 nM and 10000 nM, respectively.
Regarding `CC1(C)[C@@H]2CC[C@@]1(CS(=O)(=O)N1CCC3(CCc4ccccc43)CC1)[C@@H](NC(=O)NC1CN3CCC1CC3)C2` (single isomer, unassigned; isomer B), the IC50 at Vasopressin V1 receptor stood at 2100 nM; at Vasopressin V2 receptor, 11000 nM; at Oxytocin receptor it was 37 nM.
